ChEMBL document CHEMBL4428038, “Overcoming chloroquine resistance in malaria: Design, synthesis and structure-activity relationships of novel chemoreversal agents” (Eur J Med Chem, 2016)
Active and inactive are the calls of the source. The calls are words filed in the database; no cut-off is given here.

Key:
Plasmodium falciparum [1] = experiment: Intrinsic antimalarial activity against chloroquine/artemisinin-resistant Plasmodium falciparum NHP4773 harboring CRT K76T mutant assessed as reduction in parasite viability at 500 nM; type: functional, organism-based
Plasmodium falciparum [2] = experiment: Intrinsic antimalarial activity against chloroquine-resistant Plasmodium falciparum NHP4559 harboring CRT K76T mutant assessed as reduction in parasite viability at 500 nM; type: functional, organism-based
[3] = system: T1, Chloroquine resistance transporter (Plasmodium falciparum), Q9N623 [K76T]; experiment: Inhibition of CRT K76T mutant in chloroquine-resistant Plasmodium falciparum Dd2 isolate MRA-156 assessed as reversal of chloroquine resistance by measuring reduction in chloroquine IC50 at 500 nM relative to chloroquine alone
T1 sequence (whole entry): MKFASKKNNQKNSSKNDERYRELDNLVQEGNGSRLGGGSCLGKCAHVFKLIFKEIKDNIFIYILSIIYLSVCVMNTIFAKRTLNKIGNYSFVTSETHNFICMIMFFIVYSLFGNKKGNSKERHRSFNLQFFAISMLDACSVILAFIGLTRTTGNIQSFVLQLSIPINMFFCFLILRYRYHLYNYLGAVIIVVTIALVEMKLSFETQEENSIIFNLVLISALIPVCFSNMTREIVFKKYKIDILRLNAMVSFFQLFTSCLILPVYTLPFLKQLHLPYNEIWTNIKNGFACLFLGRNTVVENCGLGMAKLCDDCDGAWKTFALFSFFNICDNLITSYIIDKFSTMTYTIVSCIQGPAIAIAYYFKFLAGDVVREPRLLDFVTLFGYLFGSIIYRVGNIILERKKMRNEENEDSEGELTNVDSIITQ

[4] = system: T1, Chloroquine resistance transporter (Plasmodium falciparum), Q9N623 [K76T]; experiment: Inhibition of CRT K76T mutant in chloroquine/artemisinin-resistant Plasmodium falciparum NHP4773 assessed as reversal of chloroquine resistance by measuring reduction in chloroquine IC50 at 500 nM relative to chloroquine alone
Plasmodium falciparum K1 [5] = experiment: Inhibition of CRT CVIET haplotype mutant in chloroquine-resistant Plasmodium falciparum K1 isolate MRA-159 assessed as reversal of chloroquine resistance by measuring reduction in chloroquine IC50 at 500 nM relative to chloroquine alone
[6] = Aqueous kinetic solubility of compound in pH 7.4 solution incubated for 24 hrs; type: physicochemical; details: aqueous solution pH 7.4, pH 7.4; read-out: Kinetic_solubility
TAMH = experiment: Cytotoxicity against TAMH assessed as reduction in cell viability by CellTiter-Glo assay; type: cell-based; details: Mus musculus
How it was run: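 For TAMH (hepatocyte line) and AC10 (cardiomyocyte line), viability was read by ATP luminescence (CellTiter-Glo), and the value reported is IC50.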

[7] = system: Plasmodium falciparum 7G8; experiment: Inhibition of CRT SVMNT haplotype mutant in intermediate chloroquine-resistant Plasmodium falciparum 7G8 isolate MRA-154 t assessed as reversal of chloroquine resistance by measuring reduction in chloroquine IC50 at 500 nM relative to chloroquine alone
[8] = Permeability of compound incubated for 6 hrs at pH 7.4 by PAMPA; type: ADME; details: read-out: Peff
Plasmodium falciparum [9] = experiment: Intrinsic antimalarial activity against chloroquine/artemisinin-resistant Plasmodium falciparum ARS233 harboring CRT K76T mutant assessed as reduction in parasite viability at 500 nM; type: functional, organism-based
[10] = Therapeutic index, ratio of IC50 for TAMH to EC50 for chloroquine-resistant Plasmodium falciparum K1 isolate MRA-159 CRT CVIET haplotype mutant; type: toxicity; details: mouse, TAMH cells; read-out: Ratio IC50/EC50
How it was run: (§1)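 Host-cell IC50 was measured by ATP-luminescence viability assay in TAMH hepatocytes (mean of n = 4 independent determinations) or AC10 cardiomyocytes. Each IC50 was divided by the K1 EC50, the concentration of chemoreversal agent that halves the chloroquine concentration needed for 50% parasite inhibition.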

[11] = system: T1, Chloroquine resistance transporter (Plasmodium falciparum), Q9N623 [K76T]; experiment: Inhibition of CRT K76T mutant in chloroquine-resistant Plasmodium falciparum NHP4559 assessed as reversal of chloroquine resistance by measuring reduction in chloroquine IC50 at 500 nM relative to chloroquine alone
[12] = Resistance index, ratio of EC50 for intermediate chloroquine-resistant Plasmodium falciparum 7G8 isolate MRA-154 CRT SVMNT haplotype mutant to EC50 for chloroquine-sensitive Plasmodium falciparum 3D7 isolate MRA-102
How it was run: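 EC50 is the concentration of chemoreversal agent that halves the chloroquine concentration needed to inhibit survival of half the parasites. It was derived from dose-dependent shifts in chloroquine IC50, measured in 7G8 and 3D7. The index is the 7G8 EC50 divided by the 3D7 EC50.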

[13] = (§2) Inhibition of CRT SVMNT haplotype mutant in intermediate chloroquine-resistant Plasmodium falciparum 7G8 isolate MRA-154 assessed as reversal of chloroquine resistance by measuring reduction in chloroquine IC50 relative to chloroquine alone
How it was run: (§3)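 Chloroquine IC50 was determined in the presence of a fixed 500 nM chemoreversal agent, against chloroquine alone. The RMI is the ratio of chloroquine IC50 with agent to chloroquine IC50 alone. Mean of n = 3; two-tailed t test versus chloroquine without agent.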

[14] = system: Plasmodium falciparum 7G8; experiment: as §2; how it was run: as §3
Plasmodium falciparum [15] = experiment: Intrinsic antimalarial activity against chloroquine-resistant Plasmodium falciparum K1 isolate MRA-159 harboring CRT CVIET haplotype mutant assessed as reduction in parasite viability at 500 nM; type: functional, organism-based
Plasmodium falciparum [16] = experiment: Potentiation of chloroquine-induced antimalarial activity against chloroquine-sensitive Plasmodium falciparum HB3 isolate MRA-155 assessed as reduction in chloroquine IC50 at 500 nM relative to chloroquine alone; type: functional
Plasmodium falciparum K1 [17] = experiment: Inhibition of CRT CVIET haplotype mutant in Plasmodium falciparum K1 isolate MRA-159 infected in erythrocytes assessed as chloroquine-coumarin probe accumulation at 10 uM after 10 hrs by Hoechst 33342 staining based flow cytometry (reference value: 35.57 +/- 3.84%); type: cell-based; parameters: scale not given: the % may be the effect or the level left
How it was run: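 Infected erythrocyte cultures at 2.5% hematocrit and 7–12% parasitemia, synchronized to late-ring/early-trophozoite stage, were incubated with chloroquine-coumarin probe plus test agent for 10 h at 37 C. Cells were then washed, resuspended in PBS and read by flow cytometry (405 nm excitation, 450/50 filter). Hoechst-stained duplicate wells set parasitemia. Uptake = % infected erythrocytes fluorescent. Controls: PBS (negative), desipramine and parent compound (positive). ≥3 independent experiments; mean ± SEM.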

Plasmodium falciparum [18] = experiment: Intrinsic antimalarial activity against chloroquine-resistant Plasmodium falciparum Dd2 isolate MRA-156 harboring CRT K76T mutant assessed as reduction in parasite viability at 500 nM; type: functional, organism-based
[19] = Therapeutic index, ratio of IC50 for human AC10 cells to EC50 for chloroquine-resistant Plasmodium falciparum K1 isolate MRA-159 CRT CVIET haplotype mutant; type: toxicity; details: read-out: Ratio IC50/EC50; how it was run: as §1
[20] = Resistance index, ratio of chloroquine IC50 for chloroquine-resistant Plasmodium falciparum K1 isolate MRA-159 CRT CVIET haplotype mutant to chloroquine IC50 for chloroquine-sensitive Plasmodium falciparum 3D7 isolate MRA-102 at 500 nM
How it was run: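 Chloroquine IC50 was measured with the chemoreversal agent fixed at 500 nM in K1 or 7G8 and in sensitive 3D7 (means, n = 3). The resistance ratio is the chloroquine IC50 in K1 or 7G8 divided by the chloroquine IC50 in 3D7.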

Plasmodium falciparum [21] = experiment: Intrinsic antimalarial activity against chloroquine-sensitive Plasmodium falciparum HB3 isolate MRA-155 assessed as reduction in parasite viability at 500 nM; type: functional, organism-based

c1ccc(CN[C@@H]2C3CCN(CC3)[C@@H]2Cc2ccccc2)cc1 (relative stereo)
Activity (Plasmodium falciparum [1]): inactive | Activity (Plasmodium falciparum [2]): inactive | Ratio IC50 [3]: 0.6 | Ratio IC50 [4]: 0.45 | Ratio IC50 (Plasmodium falciparum K1 [5]): 0.39 | solubility kinetic at 24 h [6]: > 310 µg/mL | IC50 (TAMH): > 100 µM | Ratio IC50 [7]: 0.8 | Papp at 6 h [8]: 19.2 ×10⁻⁶ cm/s | Activity (Plasmodium falciparum [9]): inactive | selectivity ratio [10]: > 588 | Ratio IC50 [11]: 0.47 | Ratio EC50 [12]: 2 | EC50 [13]: 0.38 µM | inhibition [14]: Dose-dependent effect | Activity (Plasmodium falciparum [15]): inactive | Ratio IC50 (Plasmodium falciparum [16]): 1.12 | Activity (Plasmodium falciparum K1 [17]): 83.4% | Activity (Plasmodium falciparum [18]): inactive | selectivity ratio [19]: 420 | Ratio IC50 [20]: 6.4 | Activity (Plasmodium falciparum [21]): inactive
